Measured values: ChEMBL document CHEMBL1144717, “1-(2-Carboxyindol-5-yloxy)propan-2-ones as inhibitors of human cytosolic phospholipase A2alpha: synthesis, biological activity, metabolic stability, and solubility” (Bioorg Med Chem, 2008)
≈ marks a conversion by molar mass, not a printed value. Calls of active or inactive are those of the source. The calls are words filed in the database; no cut-off is given here.

How the values were obtained:
[1] = biological target: T1, Cytosolic phospholipase A2 (Homo sapiens, UniProt P47712); assay: Inhibition of human platelet cPLA2-alpha activity
T1 sequence (P47712 whole entry): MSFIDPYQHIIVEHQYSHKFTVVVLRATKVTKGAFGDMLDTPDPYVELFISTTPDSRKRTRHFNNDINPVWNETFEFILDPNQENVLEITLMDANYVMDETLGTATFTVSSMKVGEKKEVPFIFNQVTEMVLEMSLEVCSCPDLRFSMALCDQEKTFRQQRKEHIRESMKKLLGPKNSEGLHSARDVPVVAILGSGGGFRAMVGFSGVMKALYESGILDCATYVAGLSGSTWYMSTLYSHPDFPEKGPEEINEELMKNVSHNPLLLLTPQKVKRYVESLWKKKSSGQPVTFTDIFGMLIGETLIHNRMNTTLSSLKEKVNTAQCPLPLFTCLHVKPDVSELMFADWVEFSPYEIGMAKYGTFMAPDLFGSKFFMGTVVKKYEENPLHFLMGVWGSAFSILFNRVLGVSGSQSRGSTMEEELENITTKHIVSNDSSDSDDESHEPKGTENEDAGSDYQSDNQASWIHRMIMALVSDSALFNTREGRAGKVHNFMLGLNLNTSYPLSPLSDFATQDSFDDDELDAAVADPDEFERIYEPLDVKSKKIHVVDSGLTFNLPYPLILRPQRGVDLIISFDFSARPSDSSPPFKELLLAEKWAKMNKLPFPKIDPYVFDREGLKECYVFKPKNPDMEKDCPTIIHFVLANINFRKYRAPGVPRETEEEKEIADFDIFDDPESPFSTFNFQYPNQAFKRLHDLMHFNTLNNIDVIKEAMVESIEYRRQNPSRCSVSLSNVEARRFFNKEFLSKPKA
Summary of the method: (§1)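 cPLA₂α isolated from human platelets. Incubated 60 min. Arachidonic acid released, with and without compound, measured by RP-HPLC with UV 200 nm after SPE cleanup, using an internal standard. Values are means of at least two independent determinations.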

[2] = Metabolic stability in rat liver microsomes at 20 uM after 30 mins in presence of NADPH by reverse phased HPLC relative to control; type: ADME, Microsome; conditions: read-out: Stability
Summary of the method: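 Rat liver microsomes at 5.7 mg protein/mL in PBS (0.1 M, pH 7.4); compound final 20 µM from DMSO. Preincubated 5 min at 37 °C, then started with NADPH (12 mM) and MgCl₂ (5 mM) solution. Stopped after 30 min with acetonitrile. Parent ketone peak measured by RP-HPLC at 240 nm and compared with an NADPH-free incubation. Mean of at least two independent determinations.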

[3] = Solubility in sodium phosphate buffer at pH 7.4; type: physicochemical
Summary of the method: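 Supernatant diluted with acetonitrile and phosphoric acid, then quantified by RP-HPLC at 240 nm against a calibration curve. Mean ± SD, n = 3 (n = 2 for values <1 µg/mL).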

[4] = biological target: T1, Cytosolic phospholipase A2; assay: Inhibition of cPLA2-alpha in TPA-stimulated intact human platelets assessed as liberation of arachidonic acid after 60 mins
Summary of the method: (§2)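 Human platelets from buffy coat, washed in PBS/EDTA and resuspended in PBS (0.1 M, pH 7.4) at about 10⁸ cells/mL. Preincubated 5 min at 37 °C with ETYA (final 10 µM) and compound in DMSO, then CaCl₂ added for a further 5 min. Stimulated with TPA (final 2 µM) for 60 min at 37 °C. Released arachidonic acid quantified by SPE then RP-HPLC, UV 200 nm, against an internal standard.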

[5] = biological target: T2, Cytosolic phospholipase A2 (Homo sapiens) (UniProt P47712); assay: Inhibition of human platelet cPLA2-alpha activity at 10 uM; summary of the method: as §1
T2 sequence (whole entry): T1 sequence (P47712 whole entry)

[6] = biological target: T2, Cytosolic phospholipase A2 (Homo sapiens); assay: Inhibition of cPLA2-alpha in TPA-stimulated intact human platelets assessed as liberation of arachidonic acid at 10 um after 60 mins; summary of the method: as §2

IC50 [1]	remaining at 0.5 h, 20 µM [2]	solubility [3]	IC50 [4]	inhibition [5]	Activity [6]	Activity [5]	SMILES
1200 nM	< 5%	< 1 µg/mL	600 nM	–	–	–	CCCCCCCCc1ccc(OCC(=O)COc2ccc3c(c2)cc(C(=O)O)n3C)cc1
2100 nM	< 5%	< 1 µg/mL	–	–	–	–	CCCCCCCCc1ccc(OCC(=O)COc2ccc3c(c2)cc(C(=O)O)n3CCC)cc1
300 nM	18%	8.1 µg/mL (≈ 16.3 µM)	1300 nM	–	–	–	CCCCCCCCc1ccc(OCC(=O)COc2ccc3c(c2)cc(C(=O)O)n3CC(=O)O)cc1
400 nM	< 5%	30 µg/mL (≈ 57.3 µM)	300 nM	–	–	–	CCCCCCCCc1ccc(OCC(=O)COc2ccc3c(c2)cc(C(=O)O)n3CCCC(=O)O)cc1
3300 nM	< 5%	8.4 µg/mL (≈ 19.2 µM)	–	–	–	–	CCCCCCCCc1ccc(OCC(=O)COc2ccc3[nH]c(C(=O)O)cc3c2)cc1
1500 nM	15%	13 µg/mL (≈ 22.7 µM)	–	–	–	–	CCCCCCCCc1ccc(OCC(=O)COc2ccc3c(c2)cc(C(=O)O)n3Cc2ccc(C(=O)O)cc2)cc1
> 10000 nM	9%	46 µg/mL (≈ 90.4 µM)	–	32%	–	–	CCCCCCCCc1ccc(OCC(=O)COc2ccc3c(c2)cc(C(=O)O)n3CCN(C)C)cc1
–	–	–	–	–	inactive	inactive	CCCCCCCCc1ccc(OCC(O)COc2ccc3c(c2)cc(C(=O)O)n3C)cc1 (stereo not given)
10000 nM	< 5%	< 1 µg/mL	–	–	–	–	CCCCCCCCc1ccc(OCC(=O)COc2ccc3c(c2)cc(C(=O)O)n3Cc2ccccc2)cc1
–	–	–	–	–	inactive	inactive	CCCCCCCCc1ccc(OCC(O)COc2ccc3c(c2)cc(C(=O)O)n3CC(=O)O)cc1 (stereo not given)
600 nM	< 5%	17 µg/mL (≈ 30.8 µM)	500 nM	–	–	–	CCCCCCCCc1ccc(OCC(=O)COc2ccc3c(c2)cc(C(=O)O)n3CCCCCC(=O)O)cc1
> 10000 nM	< 5%	< 1 µg/mL	–	42%	–	–	CCCCCCCCc1ccc(OCC(=O)COc2ccc3c(c2)cc(C(=O)O)n3CCCCCC)cc1
